Assay results taken from ChEMBL document CHEMBL4196080, “Identification of small-molecule inhibitors of USP2a” (Eur J Med Chem, 2018).
The source made the active and inactive calls. No cut-off for these calls is given here.

Key:
[1] = target: T1, Ubiquitin carboxyl-terminal hydrolase 2 (Homo sapiens, UniProt O75604); assay: (§1) Inhibition of human USP2a (258 to 605 residues) expressed in Escherichia coli BL21(DE3) using Ub-AMC as substrate incubated for 30 mins measured at 30 secs interval by fluorescence assay
T1 sequence (O75604 whole entry): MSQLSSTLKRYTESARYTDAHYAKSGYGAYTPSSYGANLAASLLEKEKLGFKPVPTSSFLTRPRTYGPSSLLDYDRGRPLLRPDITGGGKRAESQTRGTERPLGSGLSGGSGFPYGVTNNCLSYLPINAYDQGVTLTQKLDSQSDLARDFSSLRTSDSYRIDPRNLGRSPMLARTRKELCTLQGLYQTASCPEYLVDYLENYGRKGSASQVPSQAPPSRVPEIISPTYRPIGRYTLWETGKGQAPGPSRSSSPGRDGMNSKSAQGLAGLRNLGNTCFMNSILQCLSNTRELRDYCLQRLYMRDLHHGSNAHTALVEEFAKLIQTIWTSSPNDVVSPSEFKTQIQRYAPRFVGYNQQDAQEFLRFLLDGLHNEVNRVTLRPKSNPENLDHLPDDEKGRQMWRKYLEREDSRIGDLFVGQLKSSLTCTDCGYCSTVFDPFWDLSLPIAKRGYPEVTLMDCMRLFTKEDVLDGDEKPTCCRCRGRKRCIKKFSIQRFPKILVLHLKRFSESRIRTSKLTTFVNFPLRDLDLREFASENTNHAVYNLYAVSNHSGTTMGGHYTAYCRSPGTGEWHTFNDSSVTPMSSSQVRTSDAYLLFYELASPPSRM
Procedure, shortened: (§2)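 USP2a purified by Ni-chelate, Q-Sepharose flow-through and gel filtration in PBS pH 7.4 with 5 mM DTT. Enzyme at 10 nM in 50 mM Tris/HCl pH 7.5, 1 mM EDTA, 1 mM MgCl2, preincubated 30 min with compound. Ub-AMC 500 nM then added. Fluorescence (ex 355/em 460 nm) read every 30 s. Turbidity checked at 600 nm. Excess wild-type ubiquitin served as positive control. Percent inhibition was fitted to dose-response curves.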

[2] = target: T2, Ubiquitin carboxyl-terminal hydrolase 2 (Homo sapiens) (UniProt O75604); assay: (§3) Binding affinity to 15N-Gly/Cys/Ser/Trp-labeled human USP2a expressed in Escherichia coli BL21(DE3) assessed as change in chemical shift by NMR method
T2 sequence (whole entry): T1 sequence (O75604 whole entry)
Procedure, shortened: (§4)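 Selectively 15N-Gly/Cys/Ser/Trp-labeled USP2a from gel filtration in PBS pH 7.4 with 5 mM DTT, with 10% D2O added for lock. Ligand stock was 50 mM in d6-DMSO. Titration run in three steps at protein:compound ratios 1:1, 1:5 and 1:15. Binding followed as cross-peak shifts.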

[3] = target: T2, Ubiquitin carboxyl-terminal hydrolase 2 (Homo sapiens); assay: Inhibition of USP2a in human MCF7 cells assessed as downregulation of cycline D1 expression at 20 uM after 48 hrs by Western blot analysis; assay type: cell-based
Procedure, shortened: (§5)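 HCT 116 and MCF-7 cells were exposed to 20 μM compound or an equivalent DMSO portion and cultured for 48 h. Cyclin D1 levels were then assessed by western blot.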

[4] = target: T2, Ubiquitin carboxyl-terminal hydrolase 2 (Homo sapiens); assay: Inhibition of USP2a in human HCT116 cells assessed as downregulation of cycline D1 expression at 20 uM after 48 hrs by Western blot analysis; assay type: cell-based; procedure, shortened: as §5
[5] = target: T1, Ubiquitin carboxyl-terminal hydrolase 2; assay: as §3; procedure, shortened: as §4
[6] = target: T2, Ubiquitin carboxyl-terminal hydrolase 2 (Homo sapiens); assay: Inhibition of human USP2a (258 to 605 residues) expressed in Escherichia coli BL21(DE3) at 2000 uM using Ub-AMC as substrate incubated for 30 mins measured at 30 secs interval by fluorescence assay; procedure, shortened: as §2
[7] = target: Ubiquitin carboxyl-terminal hydrolase 7 (Homo sapiens) (UniProt Q93009); assay: Inhibition of human USP7 (208 to 561 residues) catalytic domain expressed in Escherichia coli BL21(DE3) at 10 to 2000 uM using Ub-AMC as substrate incubated for 30 mins measured at 30 secs interval by fluorescence assay
Procedure, shortened: (§6)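 GST-tagged USP7 catalytic domain (208-561) was expressed at 16 °C overnight. Tag removed with PreScission protease, then purified by Q-Sepharose, Mono Q and gel filtration in 50 mM Tris/HCl, 150 mM NaCl, 2 mM DTT. Activity measured by Ub-AMC hydrolysis (500 nM substrate, ex 355/em 460 nm, 30 s reads) after 30 min preincubation with compound. Values are mean ± SD.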

[8] = target: T2, Ubiquitin carboxyl-terminal hydrolase 2 (Homo sapiens); assay: as §1; procedure, shortened: as §2
[9] = target: Ubiquitin carboxyl-terminal hydrolase 7 (Homo sapiens) (UniProt Q93009); assay: Inhibition of human USP7 (208 to 561 residues) catalytic domain expressed in Escherichia coli BL21(DE3) at 10 uM using Ub-AMC as substrate incubated for 30 mins measured at 30 secs interval by fluorescence assay; procedure, shortened: as §6

Sequence of Ubiquitin carboxyl-terminal hydrolase 7 (Homo sapiens) (Q93009 whole entry, looked up, the tested form may be a part): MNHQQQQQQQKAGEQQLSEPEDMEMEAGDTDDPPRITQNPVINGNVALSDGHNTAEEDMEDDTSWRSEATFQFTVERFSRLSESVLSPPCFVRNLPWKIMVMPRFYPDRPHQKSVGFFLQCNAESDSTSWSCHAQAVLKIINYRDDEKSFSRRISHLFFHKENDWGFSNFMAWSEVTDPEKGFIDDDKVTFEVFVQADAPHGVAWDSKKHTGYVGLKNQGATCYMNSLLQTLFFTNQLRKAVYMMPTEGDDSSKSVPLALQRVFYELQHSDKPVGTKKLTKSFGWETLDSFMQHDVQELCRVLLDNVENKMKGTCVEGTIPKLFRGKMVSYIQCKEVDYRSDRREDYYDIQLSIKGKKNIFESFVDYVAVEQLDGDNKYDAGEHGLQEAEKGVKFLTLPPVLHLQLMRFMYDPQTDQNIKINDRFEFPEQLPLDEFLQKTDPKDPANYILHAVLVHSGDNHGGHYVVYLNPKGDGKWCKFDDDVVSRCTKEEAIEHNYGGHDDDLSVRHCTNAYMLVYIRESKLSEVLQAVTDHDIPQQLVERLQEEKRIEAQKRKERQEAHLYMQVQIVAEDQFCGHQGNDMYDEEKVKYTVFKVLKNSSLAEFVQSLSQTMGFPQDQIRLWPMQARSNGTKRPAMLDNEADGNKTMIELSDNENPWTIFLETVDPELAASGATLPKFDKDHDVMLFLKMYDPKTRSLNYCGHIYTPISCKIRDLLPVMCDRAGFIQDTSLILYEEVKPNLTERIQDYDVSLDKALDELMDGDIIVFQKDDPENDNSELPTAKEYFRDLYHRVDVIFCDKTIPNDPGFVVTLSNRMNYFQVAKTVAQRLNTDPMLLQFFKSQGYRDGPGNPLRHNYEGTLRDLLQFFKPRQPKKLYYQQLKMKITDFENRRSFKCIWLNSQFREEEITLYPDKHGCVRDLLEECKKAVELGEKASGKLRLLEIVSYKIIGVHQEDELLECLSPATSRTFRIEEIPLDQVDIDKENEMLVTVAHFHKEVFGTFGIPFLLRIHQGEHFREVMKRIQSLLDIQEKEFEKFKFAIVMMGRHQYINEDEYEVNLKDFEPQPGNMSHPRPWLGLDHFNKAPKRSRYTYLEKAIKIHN

IC50 ([1]; read-out: IC50) | IC50 [1] | Structure (SMILES) | further results
8.7 µM | – | NC(=O)c1c(N)sc2c1CCCC2 | –
– | Not Active | O=C(O)c1cc(-c2cccs2)on1 | –
– | – | COc1ccc2c(c1)CCCC2=O | Activity [2]: inactive
– | Not Active | O=C(O)CNC(=O)c1cc(-c2cccs2)on1 | –
– | – | COC(=O)c1ccc2cc[nH]c2c1 | Activity [2]: inactive
– | Not Active | Cl.NCc1ccc(Cc2cccs2)cc1 | –
– | – | CSc1nnc(-n2cccc2)s1 | Activity [2]: inactive
– | Not Active | COc1ccc(N2CC(C(=O)OCc3cc(-c4cccs4)on3)CC2=O)cc1 (stereo unspecified) | –
– | Not Active | CC(C)(C)OC(=O)CNC(=O)c1cc(-c2cccs2)on1 | –
1300 µM | – | OCc1cc(-c2cccs2)on1 | inhibition [3]: inactive; inhibition [4]: inactive; Kd [5]: 900 µM; inhibition [6]: Active; inhibition [7]: inactive
– | Not Active | Cc1c(CO)cnn1-c1ccccc1 | –
> 5000 µM | – | Cc1cc(C#N)cc(C)c1O | –
3.3 µM | – | NC(=O)c1c(NC(=O)COCc2cc(-c3cccs3)on2)sc2c1CCCC2 | inhibition [3]: Active; inhibition [8]: Dose-dependent effect; inhibition [9]: inactive; inhibition [4]: Active
> 5000 µM | – | Nc1cc(-c2ccccc2)n[nH]1 | Activity [2]: inactive
> 5000 µM | – | NCc1ccc(-c2csnn2)cc1 | –
> 100 µM | – | CCCn1nc(C(=O)OCc2cc(-c3cccs3)on2)c2ccccc2c1=O | –
> 50 µM | – | CC(Oc1ccc(C#N)cc1)C(=O)OCc1cc(-c2cccs2)on1 (stereo unspecified) | –
– | Not Active | CN1CCOc2cc(C#N)ccc21 | –
– | Not Active | O=C(OCc1cc(-c2cccs2)on1)c1ccc(S(=O)(=O)N2CCOCC2)cc1 | –
– | Not Active | O=C(O)COCc1cc(-c2cccs2)on1 | –
– | – | Nc1ccc(-c2cnco2)cc1 | Activity [2]: inactive
